# Measured values collected from several papers.
# Each line is one published result; the experiments were not run side by side.
# Target: Serine/threonine-protein kinase 10 (STK10, Homo sapiens, UniProt O94804)
Structure (SMILES),observed,mode,method,concentration,measurement,value
COc1ncccc1-c1cnn2ccc(N3CCN(C(=O)OC(C)C)CC3)nc12,binding,,competition with immobilised ligand,1 µM,remaining binding,63%
Cc1nn(C)cc1-c1nc2c(N3CCN(Cc4ccc(Cl)cc4)CC3)c(Cl)cnc2[nH]1,binding,,competition with immobilised ligand,1 µM,remaining binding,100%
N#CC1(c2ccccn2)CCN(Cc2cc(C(=O)O)c(=O)n3ccccc23)CC1,cell-free assay,,competition with immobilised ligand,1 µM,remaining binding,100%
Nc1ncc(-c2nc(N3CCOCC3)nc(N3CCOCC3)n2)c(C(F)F)n1,binding,,competition with immobilised ligand,10 µM,remaining binding,64%
CC(C)(C)c1cc(C=C(C#N)C#N)cc(Br)c1O,enzyme activity,inhibitor,,0.5 µM,remaining activity,95.4%
Cn1cncc1[C@@](O)(COc1ccc(C#N)cc1-c1ccc(OC(F)(F)F)cc1)c1ccc(C#N)cc1,cell-free assay,,competition with immobilised ligand,1 µM,remaining binding,100%
O=c1[nH]c2ccccc2n1C1CCN(Cc2ccc(-c3[nH]c4cc5ncnc5cc4nc3-c3ccccc3)cc2)CC1,cell-free assay,,,0.5 µM,remaining signal,92.6%
COc1cc(Nc2ncc(F)c(Nc3ccc4c(n3)NC(=O)C(C)(C)O4)n2)cc(OC)c1OC,binding,,,10 µM,inhibition,100%
